Assay results reported in ChEMBL document CHEMBL1765055 (J Med Chem, 2011).
“And” between values parts separate entries of the source, which are not always exact repeats. Equal entries are not always repeated. Non-standard residues stand in square brackets, D forms with d. Residues, ends and D or L forms follow the SMILES beside them. N(4-hydroxyphenethyl)Gly = O=C(O)CNCCc1ccc(O)cc1; Gly(N-4-hydroxybenzyl) = O=C(O)CNCc1ccc(O)cc1; N(1S-Me-propyl)Gly = CC[C@H](C)NCC(=O)O

Columns and labels:
[1] = molecular target: T1, Neurotensin receptor type 2 (Homo sapiens, UniProt O95665); test: Displacement of [3H]NT from human NTS2 receptor expressed in HEK293 cells; format: cell-based
T1 sequence (O95665 whole entry): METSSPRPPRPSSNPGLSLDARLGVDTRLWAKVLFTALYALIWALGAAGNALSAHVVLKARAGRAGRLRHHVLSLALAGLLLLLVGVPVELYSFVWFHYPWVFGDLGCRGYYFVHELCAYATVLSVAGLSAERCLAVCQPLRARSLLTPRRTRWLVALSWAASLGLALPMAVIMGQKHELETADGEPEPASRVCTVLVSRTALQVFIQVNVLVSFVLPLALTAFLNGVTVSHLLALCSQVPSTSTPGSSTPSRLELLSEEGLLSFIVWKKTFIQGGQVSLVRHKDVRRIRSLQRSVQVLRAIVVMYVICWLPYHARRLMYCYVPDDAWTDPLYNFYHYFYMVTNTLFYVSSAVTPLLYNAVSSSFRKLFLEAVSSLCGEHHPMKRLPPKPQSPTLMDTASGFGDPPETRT

[2] = molecular target: T1, Neurotensin receptor type 2; test: Agonist activity at human NTS2 receptor expressed in HEK293 cells assessed as inhibition of constitutive activity on MAPK-mediated luciferase activity; format: functional, cell-based
[3] = molecular target: T1, Neurotensin receptor type 2; test: Agonist activity at human NTS2 receptor expressed in HEK293 cells assessed as inhibition of constitutive activity on MAPK-mediated luciferase activity at 3 uM in presence of SR142948A; format: functional, cell-based
Summary of the method: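 HEK 293 cells transiently expressing hNTS2 plus Elk1 trans-activator/luciferase reporter plasmids were reseeded in 1% FBS medium. They received 3 μM compound together with graded concentrations of the antagonist SR142948A for 24 h at 37 °C. Luciferase luminescence was measured as the readout of constitutive MAPK activity. Mean curves came from 7–11 independent experiments in triplicate.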

[4] = molecular target: T2, Neurotensin receptor type 1 (Homo sapiens, UniProt P30989); test: Displacement of [3H]neurotensin from human NTS1 receptor expressed in CHO cells; format: cell-based
T2 sequence (P30989 whole entry): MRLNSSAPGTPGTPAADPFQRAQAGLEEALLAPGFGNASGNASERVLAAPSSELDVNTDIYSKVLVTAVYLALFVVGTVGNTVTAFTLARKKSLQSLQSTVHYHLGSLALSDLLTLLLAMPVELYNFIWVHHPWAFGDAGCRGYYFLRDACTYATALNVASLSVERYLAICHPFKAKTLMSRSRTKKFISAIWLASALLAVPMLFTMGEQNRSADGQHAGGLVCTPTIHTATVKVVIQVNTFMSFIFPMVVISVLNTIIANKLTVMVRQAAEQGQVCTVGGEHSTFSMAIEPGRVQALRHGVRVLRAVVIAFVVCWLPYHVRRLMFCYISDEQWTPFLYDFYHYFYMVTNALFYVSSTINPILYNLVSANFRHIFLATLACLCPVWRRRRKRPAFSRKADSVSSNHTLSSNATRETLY

Homo sapiens = species: Homo sapiens; test: Selectivity ratio of Ki for human NTS1 to Ki for human NTS2
[5] = molecular target: T1, Neurotensin receptor type 2; test: Ratio of compound Emax to neurotensin Emax for human NTS2 receptor
[6] = molecular target: T2, Neurotensin receptor type 1; test: Ratio of compound Emax to neurotensin Emax for human NTS1 receptor

Row | Compound | Ki [1] | Ki [4] | Ratio Ki (Homo sapiens) | also measured
1 | CC[C@H](C)[C@H](NC(=O)CN(CCc1ccc(O)cc1)C(=O)[C@@H]1CCCN1C(=O)[C@H](CCCNC(=N)N)NC(=O)[C@@H](N)CCCNC(=N)N)C(=O)N[C@@H](CC(C)C)C(=O)O | 8.8 nM | – | – | EC50 [2]: 480 nM; Activity [3]: Dose-dependent effect
2 | CC[C@H](C)[C@H](NC(=O)[C@H](Cc1ccc(O)cc1)NC(=O)[C@@H]1CCCN1C(=O)[C@H](CCCNC(=N)N)NC(=O)[C@@H](N)CCCNC(=N)N)C(=O)N[C@@H](C)C(=O)O | 1300 nM | – | – | –
3 | CC[C@H](C)[C@H](NC(=O)[C@H](CC1=CC=C(O)CC1)NC(=O)[C@@H]1CCCN1C(=O)[C@H](CCCNC(=N)N)NC(=O)[C@@H](N)CCCNC(=N)N)C(=O)N[C@@H](CC(C)C)C(=O)O | – | – | – | Kd [1]: 1.2 nM
4 | CC[C@H](C)[C@H](NC(=O)[C@H](Cc1ccc(O)cc1)NC(=O)[C@@H]1CCCN1C(=O)[C@H](CCCCN)NC(=O)[C@@H](N)CCCCN)C(=O)N(CC(=O)O)CC(C)C | 1600 nM | – | – | –
5 | CC[C@H](C)[C@H](NC(=O)CN(CCc1ccc(OC)cc1)C(=O)[C@@H]1CCCN1C(=O)[C@H](CCCN=C(N)N)NC(=O)[C@@H](N)CCCN=C(N)N)C(=O)N[C@@H](CC(C)C)C(=O)O | 38 nM | – | – | –
6 | CC[C@H](C)[C@H](NC(=O)CN(CCc1ccccc1)C(=O)[C@@H]1CCCN1C(=O)[C@H](CCCN=C(N)N)NC(=O)[C@@H](N)CCCN=C(N)N)C(=O)N[C@@H](CC(C)C)C(=O)O | 20 nM | – | – | –
7 | CC[C@H](C)[C@H](NC(=O)CN(CCc1ccccn1)C(=O)[C@@H]1CCCN1C(=O)[C@H](CCCNC(=N)N)NC(=O)[C@@H](N)CCCNC(=N)N)C(=O)N[C@@H](CC(C)C)C(=O)O | 100 nM | – | – | –
8 | CC[C@H](C)[C@H](NC(=O)[C@H](Cc1ccc(O)cc1)NC(=O)[C@@H]1CCCN1C(=O)[C@H](CCCCN)NC(=O)CNCCCCN)C(=O)N[C@@H](CC(C)C)C(=O)O | 0.74 nM | – | – | –
9 | CC[C@H](C)[C@H](NC(=O)[C@H](Cc1ccc(O)cc1)NC(=O)[C@@H]1CCCN1C(=O)[C@H](CCCCN)NC(=O)[C@@H](N)CCCCN)C(=O)N[C@@H](CC(C)C)C(=O)O | 6.1 nM | – | – | –
10 | CC[C@H](C)[C@H](NC(=O)[C@H](Cc1ccc(O)cc1)NC(=O)[C@@H]1CCCN1C(=O)CN(CCCCN)C(=O)[C@@H](N)CCCCN)C(=O)N[C@@H](CC(C)C)C(=O)O | 21 nM | – | – | –
11 | CC[C@H](C)N(CC(=O)N[C@@H](CC(C)C)C(=O)O)C(=O)[C@H](Cc1ccc(O)cc1)NC(=O)[C@@H]1CCCN1C(=O)[C@H](CCCCN)NC(=O)[C@@H](N)CCCCN (H-KKPY[N(1S-Me-propyl)Gly]L-OH) | 330 nM and 1200 nM | 3000 nM and 3300 nM | – | –
12 | CC[C@H](C)[C@H](NC(=O)CN(Cc1ccc(O)cc1)C(=O)[C@@H]1CCCN1C(=O)[C@H](CCCCN)NC(=O)[C@@H](N)CCCCN)C(=O)N[C@@H](CC(C)C)C(=O)O (H-KKP[Gly(N-4-hydroxybenzyl)]IL-OH) | 1000 nM | 30000 nM | 30 | –
13 | CC[C@H](C)[C@H](NC(=O)CN(CCc1ccc(O)cc1)C(=O)[C@@H]1CCCN1C(=O)[C@H](CCCCN)NC(=O)[C@@H](N)CCCCN)C(=O)N[C@@H](CC(C)C)C(=O)O (H-KKP[N(4-hydroxyphenethyl)Gly]IL-OH) | 4.3 nM | 32000 nM | 7400 | EC50 [2]: 590 nM; Emax [5]: 3.1
14 | CC[C@H](C)[C@H](NC(=O)CN(CCc1ccc(O)cc1)C(=O)[C@@H]1CCCN1C(=O)[C@H](CCCNC(=N)N)NC(=O)[C@@H](N)CCCCN)C(=O)N[C@@H](CC(C)C)C(=O)O (H-KRP[N(4-hydroxyphenethyl)Gly]IL-OH) | 4.4 nM | 8300 nM | 1900 | EC50 [2]: 690 nM; Emax [5]: 4.6
15 | CC[C@H](C)[C@H](NC(=O)CN(CCc1ccc(O)cc1)C(=O)[C@@H]1CCCN1C(=O)[C@H](CCCCN)NC(=O)[C@@H](N)CCCNC(=N)N)C(=O)N[C@@H](CC(C)C)C(=O)O (H-RKP[N(4-hydroxyphenethyl)Gly]IL-OH) | 6.7 nM | 80000 nM | 12000 | EC50 [2]: 840 nM; Emax [5]: 2.6; Emax [6]: 0.07
16 | H-ARPYIL-OH | 56 nM | 4.6 nM | 0.082 | –
17 | H-RAPYIL-OH [listing 1 of 2 here] | 24 nM | 11 nM | – | –
18 | H-RAPYIL-OH [listing 2 of 2 here] | – | – | 0.46 | –
19 | H-RRAYIL-OH [listing 1 of 2 here] | 63 nM | 26 nM | – | –
20 | H-RRAYIL-OH [listing 2 of 2 here] | – | – | 0.41 | –
21 | H-RRPAIL-OH [listing 1 of 2 here] | 83 nM | 1300 nM | – | –
22 | H-RRPAIL-OH [listing 2 of 2 here] | – | – | 16 | –
23 | H-RRPYAL-OH [listing 1 of 2 here] | 63 nM | 100 nM | – | –
24 | H-RRPYAL-OH [listing 2 of 2 here] | – | – | 1.6 | –
